Screening data: PubChem, Broad Institute
The entries come from a sample that favours hits as a whole.
IDH1 R132H inh: inhibitors of IDH1 R132H reductase, primary screen, biochemical, plate reader, single point; inhibition, % at 10 µM; hit rate 0.18% among 70,000; Isocitrate dehydrogenase [NADP] cytoplasmic (Homo sapiens), O75874; diaphorase/resazurin fluorescence, 60 min; AID 624101, 2012; in the data active = inhibition above about 34%;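 note: 0% = DMSO and 100% = no enzyme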
Pf Dd2 growth: P. falciparum Dd2 growth inhibitors, primary screen, SYBR Green fluorescence, single dose replicates; 72 h; stronger effect = lower value; activity change, % at 10 µM; hit rate 2.3% among 94,000; in the data active = activity change below about -80%
KDM4C inh: inhibitors of GASC-1 (KDM4C) histone demethylase, primary screen, biochemical, single concentration HTS. hit rate 0.15% among 96,000. GST-KDM4C 2-372, H3K9me3 peptide, LANCE TR-FRET. inhibition, % at 12.5 µM;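 active = mean replicate inhibition above about 25%, with at least 55% of replicates also reaching it, limit read from the data, passing the limit was not always enough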
Target sequence (Q9H3R0 2-372 limits assumed): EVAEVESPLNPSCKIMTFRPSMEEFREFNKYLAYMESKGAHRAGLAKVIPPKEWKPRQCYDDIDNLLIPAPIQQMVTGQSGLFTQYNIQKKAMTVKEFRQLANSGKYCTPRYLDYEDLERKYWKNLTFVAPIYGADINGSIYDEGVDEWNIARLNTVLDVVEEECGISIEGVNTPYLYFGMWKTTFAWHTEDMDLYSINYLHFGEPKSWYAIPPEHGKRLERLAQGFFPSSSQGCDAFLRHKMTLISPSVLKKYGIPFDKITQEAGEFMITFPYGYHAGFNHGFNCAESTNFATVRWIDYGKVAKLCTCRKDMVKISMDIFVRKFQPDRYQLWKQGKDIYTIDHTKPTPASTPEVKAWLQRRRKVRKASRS
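Assay system: GST-GASC-1 enzyme fragment 2-372 | Amount: 10 nM enzyme | Medium: HEPES buffer, pH 7.5, plus ascorbate | Reagent: H3K9me3 peptide substrate, Fe(II), 2-oxoglutarate | Doses: Single-point compound screen | Incubation: 30 min demethylation and 1 h detection at room temperature | Measured by: LANCE TR-FRET, excitation 340 nm, emissions 618 and 671 nm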
Starred values were filed as active, the others as inactive; ! = a repeat was not active.

Screening C[C@@H]1CCCCO[C@H](CN(C)C(=O)Nc2ccc(C(F)(F)F)cc2)[C@H](C)CN([C@H](C)CO)C(=O)c2cc(NC(=O)Cc3ccccc3)ccc2O1 returned Pf Dd2 growth -85.7* and KDM4C inh 0.3.
Screening C[C@@H]1CN([C@H](C)CO)C(=O)c2c(c3ccccc3n2C)-c2ccccc2CO[C@H]1CN(C)Cc1ccc(C(=O)O)cc1 returned IDH1 R132H inh 0.5, Pf Dd2 growth -0.3 and KDM4C inh 1.6.
For C[C@@H]1CN([C@H](C)CO)C(=O)c2cccc(NC(=O)CCCCCC(=O)Nc3ccccc3N)c2O[C@H]1CN(C)Cc1ccncc1 the results were Pf Dd2 growth -18.9 and KDM4C inh -0.3.
For CCCC#Cc1ccc([C@H]2[C@H]3CN(S(=O)(=O)c4ccccc4C)CC(=O)N3[C@H]2CO)cc1 the results were Pf Dd2 growth -48.5 and KDM4C inh -2.7.
For O=C(NC1CCCCC1)N1C[C@@H]2N[C@H](C1)C2c1ccc(-c2cccc(F)c2)cc1 (stereo not given in full) the results were Pf Dd2 growth 15.7 and KDM4C inh -1.7.
For C[C@H]1CN([C@@H](C)CO)C(=O)c2cc(NC(=O)Nc3ccc(F)cc3)ccc2O[C@@H]1CN(C)C(=O)Nc1cccc2ccccc12 the results were IDH1 R132H inh 0.6, Pf Dd2 growth -23.0 and KDM4C inh 0.6.
For C[C@H](CO)N1C[C@H](C)[C@@H](CN(C)C(=O)Nc2ccc(C(F)(F)F)cc2)OCCCC[C@H](C)Oc2ccc(NC(=O)Cc3ccccc3)cc2C1=O the results were Pf Dd2 growth -84.6* and KDM4C inh -1.4.
For O=C(Nc1ccc(F)cc1)N1CCCCN2[C@H](CO)[C@H](c3ccc(C#Cc4ccccc4)cc3)[C@@H]2C1 the results were Pf Dd2 growth -82.6* and KDM4C inh -2.7.
Screening CO[C@H]1CN(C)C(=O)c2cc(NC(C)=O)ccc2OC[C@H](C)N(C(=O)c2ccccc2)C[C@@H]1C returned IDH1 R132H inh 0.5 and KDM4C inh 1.6.
Screening C[C@@H]1CCCCO[C@H](CN(C)S(=O)(=O)c2ccc(F)cc2)[C@H](C)CN([C@H](C)CO)C(=O)c2cc(NC(=O)Nc3cccc4ccccc34)ccc2O1 returned Pf Dd2 growth -79.1 and KDM4C inh 15.8.
O=C(C1CC1)N1C[C@@H]2N[C@H](C1)C2c1ccc(-c2cccc(F)c2)cc1 (stereo not given in full) was read as Pf Dd2 growth -81.4*! and KDM4C inh 0.5.
`COc1ccc(CN(C)C[C@H]2Oc3c(NC(=O)CCCCCC(=O)Nc4ccccc4N)cccc3C(=O)N([C@H](C)CO)C[C@@H]2C)cc1` gave Pf Dd2 growth -84.9* and KDM4C inh 1.4.
C[C@@H]1CN([C@H](C)CO)C(=O)c2c(c3ccccc3n2C)-c2ccccc2CO[C@@H]1CN(C)S(=O)(=O)c1ccc(Cl)cc1 was read as IDH1 R132H inh 0.0, Pf Dd2 growth -80.8* and KDM4C inh -1.6.
For C[C@@H]1CN([C@@H](C)CO)C(=O)c2cccc(NC(=O)c3nc4ccccc4s3)c2O[C@@H]1CN(C)C(=O)Nc1cccc2ccccc12 the results were IDH1 R132H inh -0.6, Pf Dd2 growth -88.0* and KDM4C inh 0.7.
Screening C[C@H]1CN([C@@H](C)CO)C(=O)c2cc(C#CC3CC3)cnc2O[C@H]1CN(C)C(=O)Nc1ccccc1 returned Pf Dd2 growth 7.5 and KDM4C inh 0.2.
`C[C@@H]1CN([C@@H](C)CO)C(=O)c2cccc(NC(=O)Nc3ccc4c(c3)OCO4)c2O[C@@H]1CN(C)C(=O)Nc1ccc2c(c1)OCO2` gave Pf Dd2 growth -89.6* and KDM4C inh -0.9.
For C[C@@H]1CN([C@@H](C)CO)C(=O)c2c(c3ccccc3n2C)-c2ccccc2CO[C@H]1CN(C)C(=O)Nc1ccc(-c2ccccc2)cc1 the results were Pf Dd2 growth -90.7* and KDM4C inh -2.7.
C[C@@H]1CCCCO[C@@H](CN(C)S(=O)(=O)c2cn(C)cn2)[C@@H](C)CN([C@H](C)CO)C(=O)c2cc(NC(=O)Nc3cccc4ccccc34)ccc2O1 was read as IDH1 R132H inh 2.2, Pf Dd2 growth -39.2 and KDM4C inh -2.1.
For C[C@@H]1CCCCO[C@@H](CN(C)S(=O)(=O)c2ccc(Cl)cc2)[C@H](C)CN([C@@H](C)CO)C(=O)c2cc(NC(=O)c3ccccc3)ccc2O1 the results were IDH1 R132H inh 1.2, Pf Dd2 growth -69.5 and KDM4C inh 2.7.
For C[C@@H]1CCCCO[C@H](CN(C)Cc2ccc(Cl)c(Cl)c2)[C@H](C)CN([C@@H](C)CO)C(=O)c2cc(NC(=O)Nc3ccc(F)cc3)ccc2O1 the results were IDH1 R132H inh 1.4, Pf Dd2 growth -84.7* and KDM4C inh 0.5.
`C[C@H]1CN([C@@H](C)CO)C(=O)Cc2cc(NC(=O)Cn3cnnn3)ccc2O[C@@H]1CN(C)C(=O)Nc1cccc2ccccc12` gave IDH1 R132H inh 0.6, Pf Dd2 growth 22.1 and KDM4C inh 1.5.
`COc1cccc(C#Cc2ccc([C@@H]3[C@@H](C#N)N(C(=O)C4CCC4)[C@H]3CO)cc2)c1` gave Pf Dd2 growth -49.6 and KDM4C inh -0.6.
For OC[C@H]1[C@@H](c2ccccc2)[C@H](CNCC2CCC2)N1CC1CC1 the results were Pf Dd2 growth -26.9 and KDM4C inh 0.4.
`C[C@@H]1CN([C@@H](C)CO)C(=O)c2cc(NS(C)(=O)=O)ccc2O[C@@H](C)CCCCO[C@@H]1CN(C)Cc1ccccc1` gave IDH1 R132H inh -0.3, Pf Dd2 growth -94.5* and KDM4C inh -2.2.
C[C@H](CO)N1C[C@H](C)[C@H](CN(C)C)Oc2ccc(N(C)C)cc2CC1=O was read as IDH1 R132H inh -0.5, Pf Dd2 growth 38.9 and KDM4C inh 4.1.
C[C@@H]1CN([C@@H](C)CO)S(=O)(=O)c2ccc(-c3ccc(C#N)cc3)cc2O[C@@H]1CN(C)C(=O)CN(C)C was read as IDH1 R132H inh 3.7 and KDM4C inh 0.8.
COc1ccc(S(=O)(=O)N(C)C[C@@H]2Oc3cc(-c4ccccc4OC)ccc3S(=O)(=O)N([C@H](C)CO)C[C@@H]2C)cc1 was read as IDH1 R132H inh 0.0, Pf Dd2 growth -50.0 and KDM4C inh -0.5.
For C[C@@H]1CCCCO[C@H](CN(C)S(=O)(=O)c2ccc(Cl)cc2)[C@@H](C)CN([C@H](C)CO)C(=O)c2cc(NC(=O)C3CCCCC3)ccc2O1 the results were IDH1 R132H inh -3.9, Pf Dd2 growth -57.9 and KDM4C inh -1.3.
